The values below come from publication PMC7785655 (Toxicology, 2020).

Like-named read-outs stand apart in the source and are kept apart here.

Data set [1] is described as follows: Drug recovery from 2D cultures or LAMPS chip effluent. The data set is classed as in vitro ADME, human. As to conditions: human; for recovery: primary human hepatocytes, 2D cultures or LAMPS chips. A digest of the protocol:
(§1)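 Hepatocytes were seeded from thaw at 2.75×10^6 cells/mL into fibronectin/collagen I-coated chips or 96-well plates, then overlaid with THP-1, EA.hy926 and LX-2 cells. Drugs in 0.1% DMSO vehicle were added on day 0. Chips were perfused at 15 μL/hour, and 2D media were exchanged daily for up to 10 days. Drugs in effluent or medium were quantified by LC-MS/MS and expressed as % of starting concentration. Values are mean±SEM, n=3–9.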

Data set [2] relates to primary human hepatocytes. As to conditions: cited from earlier work.
For data set [3], the system named is primary human hepatocytes. The experiment in a line: Drug recovery from 2D cultures or LAMPS chip effluent. As to conditions: primary human hepatocytes; effect most pronounced for these drugs. The data set is classed as in vitro ADME. A digest of the protocol: as §1
Assay in data set [4]: as above
The data set is classed as in vitro ADME. As to conditions: human, iCell hepatocytes. A digest of the protocol:
as §1

Data set [5] deals with primary human hepatocytes. The data set can be described thus: Drug effects on viability and function in 2D monolayer cultures. The data set is classed as cell-based. As to conditions: day 10; 2D cultures with primary hepatocytes; Tolcapone 88 μM, Trovafloxacin 150 μM, LPS 1 μg/mL.
In data set [6] the test system is primary human hepatocytes. The data set can be described thus: Drug effects on viability and function. The data set is classed as cell-based. As to conditions: both laboratories.
The mark [7] stands for this setting: Tolcapone 88 μM, 5 days, vs No Treatment.
Setting [8] is: 2D monolayer-cultured primary human hepatocytes.

For `Cn1c(=O)c2c(ncn2C)n(C)c1=O` [Caffeine], in data set [1], the recovery is around 100%. In data set [2] (Caffeine 600 μM, previous study in Laboratory 2, different donor hepatocytes, ref Vernetti et al. 2016), the “effect on LDH levels” value is recorded as “reduced”. Moreover, in data set [2], the effect on albumin result is “without significant effect” and the effect on urea entry was “without significant effect”.

As for `CCc1ccc(CCOc2ccc(CC3SC(=O)NC3=O)cc2)nc1` (centres unmarked) [Pioglitazone], in data set [3], the “recovery in LAMPS chips compared with 2D monolayer cultures” value is recorded as “lower recovery than 2D monolayer cultures”. Further, the recovery in data set [4] is 10 to 40%; in data set [4] (LAMPS chips and 2D monolayer), around 100%.

For `CN(CCOc1ccc(CC2SC(=O)NC2=O)cc1)c1ccccn1` (centres unmarked) [Rosiglitazone], the recovery in data set [4] was 10 to 40%; in data set [4] (LAMPS chips and 2D monolayer), around 100%.

Turning to `Cc1ccc(C(=O)c2cc(O)c(O)c([N+](=O)[O-])c2)cc1` [Tolcapone], in data set [5], the cell viability result was “pronounced effects”. This molecule also returned a recovery in data set [4] of 10 to 40%. Moreover, in data set [4] (LAMPS chips and 2D monolayer), the recovery is around 100%. In data set [6] (setting [7]), the albumin production result was “statistically significant decrease” and the urea production result is given as “statistically significant decrease”.

Consider `Cc1c(C)c2c(c(C)c1O)CCC(C)(COc1ccc(CC3SC(=O)NC3=O)cc1)O2` (centres unmarked) [Troglitazone], for which the “recovery in LAMPS chips compared with 2D monolayer cultures” value in data set [3] is “lower recovery than 2D monolayer cultures”. This molecule also registered a recovery at 28 µM in data set [1] (setting [8]) above 10%. The same molecule had a recovery at 1 day, 28 µM in data set [1] (setting [8]) below 1%. In addition, the recovery in data set [4] was 10 to 40%; in data set [4] (LAMPS chips and 2D monolayer), around 100%.

As for `N[C@@H]1[C@H]2CN(c3nc4c(cc3F)c(=O)c(C(=O)O)cn4-c3ccc(F)cc3F)C[C@@H]12` [Trovafloxacin], the recovery in data set [1] was around 100%. For the same molecule, the cell viability result in data set [5] is given as “pronounced effects”. In data set [6] (Trovafloxacin 150 μM), the “effect on LDH” value is listed as “significant effects” and the effect on albumin result is reported as “significant effects”.
